Here are results for one molecule from ChEMBL document CHEMBL3232734, “Nitric oxide (NO) releasing poly ADP-ribose polymerase 1 (PARP-1) inhibitors targeted to glutathione S-transferase P1-overexpressing cancer cells” (J Med Chem, 2014).

Calls of active or inactive are those of the source. The calls are words filed in the database; no cut-off is given here.

Data set [1] has as its system A549. Nature of the data set: Induction of endoplasmic reticulum stress in human A549 cells assessed as upregulation of ATF4 protein expression by immunoblot analysis. It is filed as functional, cell-based. A general note: Immunoblotting shows a protein as a band on a membrane.
Data set [2] concerns the target T1, MAP kinase p38 (Homo sapiens) (UniProt O15264+Q15759+Q16539+P53778). Nature of the data set: Induction of p38 phosphorylation in human A549 cells within 15 mins after drug treatment by immunoblot analysis. The data set is classed as cell-based. The gist of the method: (§1)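 A549 cells treated with compound and p38 phosphorylation followed by immunoblot from 15 min to 8 h after the start of treatment. At least three independent experiments.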

The target of data set [3] is T1, MAP kinase p38 (Homo sapiens). Nature of the data set: Induction of p38 phosphorylation in human A549 cells after 8 hrs by immunoblot analysis. The data set is classed as cell-based. Summed up:
as §1

The subject of data set [4] is A549. Nature of the data set: Induction of apoptosis in human A549 cells assessed as cleaved caspase 8 level at 1 uM within 6 hrs after drug treatment by immunoblot analysis. It is filed as functional, cell-based. The gist of the method:
(§2)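 A549 cells treated with compound, lysed and immunoblotted for cleaved caspase 8, caspases 3 and 7, and PARP (full-length and cleaved). Caspase 8 was read within 6 h at 1 μM. Representative of at least three independent experiments.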

Data set [5] concerns A549. Nature of the data set: Induction of apoptosis in human A549 cells assessed as cleaved caspase 3 level by immunoblot analysis. It is filed as functional, cell-based. Summed up: as §2
For data set [6], the system named is A549. Nature of the data set: Induction of apoptosis in human A549 cells assessed as cleaved caspase 7 level by immunoblot analysis. It is filed as functional, cell-based. Summed up:
as §2

Data set [7] relates to A549. Nature of the data set: Induction of apoptosis in human A549 cells assessed as cleaved PARP level by immunoblot analysis. The data set is classed as functional, cell-based. Summed up:
as §2

The test system of data set [8] is A549. Nature of the data set: Anticancer activity against human A549 cells xenografted in NCr nu/nu athymic mouse assessed as reduction of tumor growth at 92 umol/kg, iv administered two times a week for 4 weeks. The data set is classed as functional, organism-based. The gist of the method: (§3)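 A549 cells (RPMI 1640 + 10% FBS, ≤4 passages) harvested at 70–80% confluence, 5 × 10^6 cells in PBS implanted s.c.; at ~3 mm × 3 mm tumors, mice randomized into groups of 12. Tail-vein injection at 92 μmol/kg in 20 μL DMSO, twice weekly for 4 weeks; saline or DMSO controls. Tumors caliper-measured twice weekly, volume = π/2 × L × W². Tumors resected at end, frozen, extracted for metabolite analysis by LC/MS.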
For orientation: Xenograft models place foreign cells or tissue in a host animal.

The subject of the next data set is Mus musculus. Nature of the data set: Systemic toxicity in NCr nu/nu athymic mouse xenografted with human A549 cells assessed as body weight at 92 umol/kg, iv administered two times a week for 4 weeks (reference value: 25.0 +/-0.78 gms). The data set is classed as organism-based. As to conditions: in vivo, 672 h.
In data set [9] the test system is Tumour. Nature of the data set: Drug uptake in tumor of NCr nu/nu athymic mouse xenografted with human A549 cells at 92 umol/kg, iv administered two times a week for 4 weeks. The data set is classed as ADME, organism-based, Neoplasm. The note with it: in vivo, 672 h. Summed up: as §3
For data set [10], the system named is Tumour. Nature of the data set: Drug metabolism in tumor of NCr nu/nu athymic mouse xenografted with human A549 cells assessed as metabolite formation at 92 umol/kg, iv administered two times a week for 4 weeks. The data set is classed as ADME, organism-based, Neoplasm. As to conditions: in vivo, 672 h. Summed up: as §3
Data set [11] has as its system A549. Nature of the data set: Anticancer activity against human A549 cells assessed as reduction in number of colonies at 1 uM in presence of 3 nM proteasome inhibitor bortezomib by colony forming assay. It is filed as functional, cell-based. Summed up:
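A549 colony forming assay after combined treatment with the proteasome inhibitor bortezomib.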

A short description of data set [12]: Prodrug activation assessed as GSH reactivity in aqueous phosphate buffer at pH 7.4 by UV-Visible spectrophotometer analysis. The data set is classed as physicochemical. Summed up:
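UV–vis kinetics at 37 °C in 0.1 M phosphate buffer, pH 7.4, with 50 μM DTPA and 4 mM GSH, with or without 40 nM recombinant GSTP1 or GSTA1. Substrate (typically 10 μM) added after thermal equilibration. Ratios are k with enzyme over k with GSH alone.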

Data set [13] has as its target Glutathione S-transferase P (Homo sapiens, UniProt P09211). Nature of the data set: Ratio of prodrug activation in presence of GSH and recombinant GSTP1 (unknown origin) to prodrug activation in presence of GSH by UV-Visible spectrophotometry. Summed up:
(§4)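 UV–vis kinetics at 37 °C in 0.1 M phosphate buffer, pH 7.4, with 50 μM DTPA and 4 mM GSH, with or without 40 nM recombinant GSTP1 or GSTA1. Substrate (typically 10 μM) added after thermal equilibration. Absorbance followed at 302 nm; first-order rate from an exponential fit. Ratios are k with enzyme over k with GSH alone.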

For data set [14], the target named is T2, Glutathione S-transferase A1 (Homo sapiens, UniProt P08263).
T2 sequence (P08263 whole entry): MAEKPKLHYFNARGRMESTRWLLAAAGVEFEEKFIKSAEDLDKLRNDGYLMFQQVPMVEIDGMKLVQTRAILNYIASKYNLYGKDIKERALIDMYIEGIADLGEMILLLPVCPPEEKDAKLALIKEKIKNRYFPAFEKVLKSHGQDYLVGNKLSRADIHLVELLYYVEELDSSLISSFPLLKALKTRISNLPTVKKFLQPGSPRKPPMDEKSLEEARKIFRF
Nature of the data set: Ratio of prodrug activation in presence of GSH and recombinant GSTA1 (unknown origin) to prodrug activation in presence of GSH by UV-Visible spectrophotometry. The gist of the method:
as §4

The target of data set [15] is Poly [ADP-ribose] polymerase 1 (Homo sapiens, UniProt P09874). Nature of the data set: Inhibition of PARP-1 (unknown origin) assessed as incorporation of biotinylated poly ADP-ribose onto histone proteins at 0.1 to 1000 nM by colorimetric analysis in presence of GSH and GSTP1. The gist of the method: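 PARP activity measured with a colorimetric histone biotinylated poly(ADP-ribose) incorporation kit. GSH (4 mM) with or without 40 nM GSTP1 in PBS pH 7.4 was preincubated 10 min at 37 °C. Reaction started by adding prodrug (10 μM substrate) and ran a further 10 min; absorbance read at 450 nm. Inhibitors tested over 0.01 nM–1 μM.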

Data set [16] has as its system A549. Nature of the data set: Drug metabolism in human A549 cells assessed as nitric oxide release at 10 uM by LC/MS/MS analysis in presence of GSH/GSTP1. The note with it: a549, 10 µM. The data set is classed as ADME, cell-based. The gist of the method: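 A549 cells were plated in 75 cm2 flasks and grown overnight at 37 °C, then treated with 10 μM compound for varying times up to 1 h. Cells were lysed in 10 mM HCl/acetonitrile, 5-sulfosalicylic acid was added, and the precipitate was spun off at 12000g for 15 min. Supernatant was filtered and metabolites were identified by positive-ion LC/MS/MS (Q-TOF, C18, water/acetonitrile/0.1% formic acid gradient).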

Data set [17] has as its system A549. Nature of the data set: Induction of endoplasmic reticulum stress in human A549 cells assessed as protein glutathionylation measured within 1 hr post-drug treatment by immunoblot analysis. It is filed as functional, cell-based.
Data set [18] deals with A549. Nature of the data set: Induction of endoplasmic reticulum stress in human A549 cells assessed as protein glutathionylation after 8 hrs by immunoblot analysis. The data set is classed as functional, cell-based.
Data set [19] concerns A549. Nature of the data set: Induction of apoptosis in human A549 cells assessed as cleaved PARP level after 8 hrs by immunoblot analysis. It is filed as functional, cell-based. Summed up:
as §2

The target of data set [20] is Eukaryotic translation initiation factor 2 subunit 1 (Homo sapiens) (UniProt P05198). Nature of the data set: Induction of eIF2-alpha phosphorylation in human A549 cells by immunoblot analysis. It is filed as cell-based.
The subject of data set [21] is A549. Nature of the data set: Induction of endoplasmic reticulum stress in human A549 cells assessed as upregulation of CHOP protein expression by immunoblot analysis. It is filed as functional, cell-based.
Data set [22] has as its system A549. Nature of the data set: Induction of endoplasmic reticulum stress in human A549 cells assessed as upregulation of BiP protein expression by immunoblot analysis. It is filed as functional, cell-based.
In the next data set the test system is U-937. Nature of the data set: Drug metabolism in human U937 cells assessed as nitric oxide release at 5 uM by LC/MS/MS analysis in presence of GSH/GSTP1. The note with it: u-937, 5 µM.

Sequence of Eukaryotic translation initiation factor 2 subunit 1 (Homo sapiens) (P05198 whole entry): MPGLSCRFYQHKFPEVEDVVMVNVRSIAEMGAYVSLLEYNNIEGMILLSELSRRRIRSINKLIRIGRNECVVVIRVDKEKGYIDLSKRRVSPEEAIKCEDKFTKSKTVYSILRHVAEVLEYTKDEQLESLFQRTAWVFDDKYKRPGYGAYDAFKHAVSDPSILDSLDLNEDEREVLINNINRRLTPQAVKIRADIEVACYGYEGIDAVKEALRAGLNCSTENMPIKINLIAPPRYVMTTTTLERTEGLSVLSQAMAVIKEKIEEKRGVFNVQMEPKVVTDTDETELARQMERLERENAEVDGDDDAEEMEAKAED
Sequence of Glutathione S-transferase P (P09211 whole entry): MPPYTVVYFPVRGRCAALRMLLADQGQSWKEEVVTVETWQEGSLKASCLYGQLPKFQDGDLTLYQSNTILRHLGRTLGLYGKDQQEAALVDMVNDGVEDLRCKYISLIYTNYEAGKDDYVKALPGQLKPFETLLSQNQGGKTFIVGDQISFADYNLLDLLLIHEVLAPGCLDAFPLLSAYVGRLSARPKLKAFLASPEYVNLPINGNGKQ
Sequence of Poly [ADP-ribose] polymerase 1 (P09874 whole entry): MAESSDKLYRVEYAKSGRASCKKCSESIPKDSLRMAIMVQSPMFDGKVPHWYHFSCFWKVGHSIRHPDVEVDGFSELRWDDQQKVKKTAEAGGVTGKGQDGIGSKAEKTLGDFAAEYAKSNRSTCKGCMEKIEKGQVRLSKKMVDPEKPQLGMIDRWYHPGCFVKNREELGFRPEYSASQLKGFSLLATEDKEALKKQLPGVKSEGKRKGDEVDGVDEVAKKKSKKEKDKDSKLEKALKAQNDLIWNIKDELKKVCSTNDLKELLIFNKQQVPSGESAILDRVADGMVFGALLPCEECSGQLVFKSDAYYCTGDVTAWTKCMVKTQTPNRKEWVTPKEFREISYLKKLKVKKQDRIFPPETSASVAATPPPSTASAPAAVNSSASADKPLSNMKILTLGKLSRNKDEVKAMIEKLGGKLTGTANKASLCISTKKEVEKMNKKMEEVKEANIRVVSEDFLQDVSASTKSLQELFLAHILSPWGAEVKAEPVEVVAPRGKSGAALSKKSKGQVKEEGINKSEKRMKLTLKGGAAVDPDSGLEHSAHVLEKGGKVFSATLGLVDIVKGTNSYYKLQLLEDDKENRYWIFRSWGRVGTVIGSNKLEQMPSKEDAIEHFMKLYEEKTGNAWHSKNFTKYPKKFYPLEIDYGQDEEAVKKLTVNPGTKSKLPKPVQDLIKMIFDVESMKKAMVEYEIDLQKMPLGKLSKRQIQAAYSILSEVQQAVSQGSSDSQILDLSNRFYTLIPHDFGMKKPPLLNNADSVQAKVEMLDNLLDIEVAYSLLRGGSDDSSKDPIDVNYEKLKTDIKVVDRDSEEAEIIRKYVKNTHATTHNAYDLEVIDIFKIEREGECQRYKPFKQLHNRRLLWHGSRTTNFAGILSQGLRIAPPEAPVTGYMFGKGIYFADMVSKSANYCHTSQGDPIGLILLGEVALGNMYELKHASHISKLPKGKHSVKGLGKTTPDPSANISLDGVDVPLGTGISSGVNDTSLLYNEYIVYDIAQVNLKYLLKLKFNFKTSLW

For the molecule `CN(C)/[N+]([O-])=N\Oc1cc(O/N=[N+](\[O-])N2CCN(C(=O)c3cc(Cc4n[nH]c(=O)c5ccccc45)ccc3F)CC2)c([N+](=O)[O-])cc1[N+](=O)[O-]`, the result (in the data set with A549 [1]; in [2]; in [3]; in the data set with A549 [4]; in the data set on A549 [5]; with A549 [6]) was Active. For the same molecule, the outcome (with A549 [7]; in the data set on A549 [17]; with A549 [19]; in [20]; with A549 [21]; in the data set on A549 [22]) was Active. Also, in the data set on A549 [8], the “growth inhibition (GI)” value was “Active”. For the same molecule, the Activity in the data set with Mus musculus is 25.3 g. In addition, the Drug uptake result with Tumour [9] is on record as “Active”. Besides, the Drug metabolism result in the data set with Tumour [10], in the data set on A549 [16] and in the data set on U-937 was “metabolite_detected” in each case. The inhibition result (in the data set with A549 [11]; in data set [15]) was “Active” each time. Also, the t1/2 in data set [12] turned out to be 16 min. The figures for the Ratio in [13] and in [14] were 13.3 and 9.2, respectively. In addition, the outcome in the data set on A549 [18] was inactive.
